Source: ChEMBL document CHEMBL4257585, “Structure-Activity Relationships of Photoswitchable Diarylethene-Based β-Hairpin Peptides as Membranolytic Antimicrobial and Anticancer Agents” (J Med Chem, 2018)
Converted amounts (≈) assume the structure as drawn.

What was measured:
[1] = Therapeutic index, ratio of HC50 for human RBC to MIC for Bacillus subtilis DSM 347; assay type: toxicity; details: human red blood cells versus Bacillus subtilis DSM 347
Outline: (§1)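 Ratio of HC50 (RBC) to HeLa IC50 or to MIC against B. subtilis or E. coli; values measured in mg/mL and recalculated to μM, 2-fold dilution without curve fitting, accuracy within a factor of 2.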

Bacillus subtilis = test: Antimicrobial activity against Bacillus subtilis DSM 347 after 22 hrs by resazurin dye based spectrophotometry; assay type: functional; details: DSM 347, 22 h
Outline: (§2)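 2-fold broth microdilution in Mueller–Hinton medium; peptide stocks 1024 μg/mL in 50% ethanol. Exponential-phase cultures diluted to OD550 0.2, then 1:100 (B. subtilis) or 1:1000 (E. coli), giving 5 × 10^5 CFU/mL per well. Incubated 22 h, 37 °C, static; then resazurin (0.2 mg/mL solution) added for 2 h at 37 °C, read visually and spectrophotometrically. Tested in both photoforms.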

HeLa = test: Cytotoxicity against human HeLa cells assessed as reduction in cell viability after 24 hrs by MTT assay; assay type: functional, cell-based
Outline: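 HeLa cells seeded at about 5 × 10^4 cells/mL in DMEM with 10% FBS, 2 mM glutamine, gentamicin; 24 h adaptation (37 °C, 5% CO2), then 24 h peptide exposure. MTT 4 h, formazan in DMSO read at 570 nm. 2-fold series 256–0.5 (open) or 512–1 μg/mL (closed), four repetitions; IC50 extrapolated from killing curves. Closed form handled in dim light.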

Escherichia coli = test: Antimicrobial activity against Escherichia coli DSM 1103 after 22 hrs by resazurin dye based spectrophotometry; assay type: functional; details: DSM 1103, 22 h; outline: as §2
[2] = Therapeutic index, ratio of HC50 for human RBC to MIC for Escherichia coli DSM 1103; assay type: toxicity; details: human red blood cells versus Escherichia coli DSM 1103; outline: as §1
[3] = Hemolytic activity against human RBC assessed as hemolysis after 30 mins by colorimetric method; assay type: ADME, cell-based, Erythrocyte; details: human red blood cells (erythrocytes)
Outline: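 Human erythrocytes washed twice in isotonic 172 mM Tris-HCl, pH 7.6; peptides dissolved in DMSO, diluted in buffer, two independent 10-step 2-fold series from 256 or 192 μg/mL. HC50 extrapolated as 50% hemolysis concentration.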

[4] = Selective ratio of HC50 for human RBC to IC50 for human HeLa cells; assay type: toxicity; details: human red blood cells versus HeLa cells; outline: as §1

| SMILES | selectivity ratio [1] | MIC (Bacillus subtilis) | IC50 (HeLa) | MIC (Escherichia coli) | selectivity ratio [2] | HC50 at 0.5 h [3] | selectivity ratio [4] |
| --- | --- | --- | --- | --- | --- | --- | --- |
| C[C@]12SC3=CC1=C1CCCC1=C1C=C(S[C@@]12C)C(=O)[C@H]1CCCN1C(=O)[C@H](CCCCN)NC(=O)[C@H](C12CC4CC(CC(C4)C1)C2)NC(=O)[C@H](CCCN)NC(=O)[C@@H]1CCCN1C(=O)[C@@H](Cc1ccccc1)NC(=O)[C@H](CCCN)NC(=O)[C@H](C12CC4CC(CC(C4)C1)C2)NC(=O)[C@H](CCCN)NC3=O | 0.3 | 3 µM (≈ 4.44 µg/mL) | 11 µM | 8 µM (≈ 11.8 µg/mL) | 0.1 | 1 µM | 0.1 |
| Cc1sc2cc1C1=C(CCC1)c1cc(sc1C)C(=O)[C@H]1CCCN1C(=O)[C@H](CCCCN)NC(=O)[C@H](CC(C)C)NC(=O)[C@H](CCCCN)NC(=O)[C@H](C(C)C)NC(=O)[C@@H]1CCCN1C(=O)[C@@H](Cc1ccccc1)NC(=O)[C@H](CC(C)C)NC(=O)[C@H](CCCCN)NC(=O)[C@H](C(C)C)NC(=O)[C@H](CCCCN)NC2=O | 4 | 1 µM (≈ 1.57 µg/mL) | 41 µM | 21 µM (≈ 32.9 µg/mL) | 0.2 | 4 µM | 0.1 |
| CC(C)C[C@@H]1NC(=O)[C@H](CCCCN)NC(=O)[C@H](C(C)C)NC(=O)[C@@H]2CCCN2C(=O)[C@@H](Cc2ccccc2)NC(=O)[C@H](CC(C)C)NC(=O)[C@H](CCCCN)NC(=O)[C@H](C(C)C)NC(=O)[C@H](CCCCN)NC(=O)C2=CC3=C4CCCC4=C4C=C(S[C@]4(C)[C@@]3(C)S2)C(=O)[C@H]2CCCN2C(=O)[C@H](CCCCN)NC1=O | 3.1 | 21 µM (≈ 32.9 µg/mL) | 82 µM | 164 µM (≈ 257 µg/mL) | 0.4 | 65 µM | 0.8 |
| CC(C)[C@@H]1NC(=O)C2=CC3=C4CCCC4=C4C=C(S[C@]4(C)[C@@]3(C)S2)C(=O)[C@H]2CCCN2C(=O)[C@H](C(C)C)NC(=O)[C@H](CCCN)N(C)C(=O)[C@H](C(C)C)NC(=O)[C@@H]2CCCN2C(=O)[C@@H](Cc2ccccc2)N(C)C(=O)[C@H](C(C)C)NC(=O)[C@H](CCCN)NC1=O | 32 | 6 µM (≈ 7.68 µg/mL) | 100 µM | 200 µM (≈ 256 µg/mL) | 1 | 192 µM | 1.9 |
| Cc1sc2cc1C1=C(CCC1)c1cc(sc1C)C(=O)[C@H]1CCCN1C(=O)[C@H](C(C)C)NC(=O)[C@H](CCCN)NC(=O)[C@H]([C@H](O)C(C)C)NC(=O)[C@@H]1CCCN1C(=O)[C@@H](Cc1ccccc1)NC(=O)[C@H](C(C)C)NC(=O)[C@H](CCCN)NC(=O)[C@H]([C@H](O)C(C)C)NC2=O | 53.3 | 3 µM (≈ 3.94 µg/mL) | 61 µM | 98 µM (≈ 129 µg/mL) | 1.6 | 160 µM | 2.6 |
| CC(C)[C@@H]1NC(=O)C2=CC3=C4CCCC4=C4C=C(S[C@]4(C)[C@@]3(C)S2)C(=O)[C@H]2CCCN2C(=O)[C@H]([C@H](O)C(C)C)NC(=O)[C@H](CCCN)NC(=O)[C@H](C(C)C)NC(=O)[C@@H]2CCCN2C(=O)[C@@H](Cc2ccccc2)NC(=O)[C@H](C(C)C)NC(=O)[C@H](CCCN)NC1=O | 8 | 25 µM (≈ 32.1 µg/mL) | 300 µM | 200 µM (≈ 257 µg/mL) | 1 | 200 µM | 0.7 |
| C[C@@H](O)[C@@H]1NC(=O)[C@H](C23CC4CC(CC(C4)C2)C3)NC(=O)[C@H](CCCN)NC(=O)[C@@H]2CCCN2C(=O)[C@@H](Cc2ccccc2)NC(=O)[C@H](CCCN)NC(=O)[C@H](C23CC4CC(CC(C4)C2)C3)NC(=O)[C@H](CCCN)NC(=O)C2=CC3=C4CCCC4=C4C=C(S[C@]4(C)[C@@]3(C)S2)C(=O)[C@H]2CCCN2C1=O | 6.5 | 2 µM (≈ 2.91 µg/mL) | 11 µM | 13 µM (≈ 18.9 µg/mL) | 0.1 | 13 µM | 1.2 |
| CC(C)[C@@H]1NC(=O)[C@H](CCCN)NC(=O)[C@H]([C@H](O)C(C)C)NC(=O)C2=CC3=C4CCCC4=C4C=C(S[C@]4(C)[C@@]3(C)S2)C(=O)[C@H]2CCCN2C(=O)[C@H](C(C)C)NC(=O)[C@H](CCCN)NC(=O)[C@H](C(C)C)NC(=O)[C@H](CCCn2cc(COCc3cn(CCC[C@H]4C(=O)N[C@@H](C(C)C)C(=O)N[C@@H](CCCN)C(=O)N[C@@H](C(C)C)C(=O)N5CCC[C@@H]5C(=O)C5=CC6=C7CCCC7=C7C(=CS[C@]7(C)[C@@]6(C)S5)C(=O)N[C@@H]([C@H](O)C(C)C)C(=O)N[C@@H](CCCN)C(=O)N[C@@H](C(C)C)C(=O)N[C@H](Cc5ccccc5)C(=O)N4C)nn3)nn2)N(C)C(=O)[C@@H](Cc2ccccc2)NC1=O | 1.7 | 6 µM (≈ 16.6 µg/mL) | 48 µM | 96 µM (≈ 266 µg/mL) | 0.1 | 10 µM | 0.2 |
| CC(C)[C@@H]1NC(=O)C2=CC3=C4CCCC4=C4C=C(S[C@]4(C)[C@@]3(C)S2)C(=O)[C@H]2CCCN2C(=O)[C@H]([C@@H](C)O)NC(=O)[C@H](CCCN)NC(=O)[C@H](C(C)C)NC(=O)[C@@H]2CCCN2C(=O)[C@@H](Cc2ccccc2)NC(=O)[C@H](C(C)C)NC(=O)[C@H](CCCN)NC1=O | 8 | 51 µM (≈ 64 µg/mL) | 153 µM | 204 µM (≈ 256 µg/mL) | 2 | 408 µM | 2.7 |
| CC[C@H](C)[C@@H]1NC(=O)C2=CC3=C4CCCC4=C4C=C(S[C@]4(C)[C@@]3(C)S2)C(=O)[C@H]2CCCN2C(=O)[C@H]([C@@H](C)CC)NC(=O)[C@H](CCCN)NC(=O)[C@H](CC(C)C)NC(=O)[C@H](CC(C)C)N(C)C(=O)[C@@H](Cc2ccccc2)NC(=O)[C@H]([C@@H](C)CC)NC(=O)[C@H](CCCN)NC1=O | 9 | 3 µM (≈ 4.02 µg/mL) | 25 µM | 191 µM (≈ 256 µg/mL) | 0.1 | 27 µM | 1.1 |
| CC(C)C[C@@H]1NC(=O)[C@H](CCCCN)NC(=O)[C@H](C(C)C)NC(=O)C2=CC3=C4CCCC4=C4C=C(S[C@]4(C)[C@@]3(C)S2)C(=O)[C@H]2CCCN2C(=O)[C@H](CC(C)C)NC(=O)[C@H](CCCCN)NC(=O)[C@H](C(C)C)NC(=O)[C@H](CCCCN)N(C)C(=O)[C@@H](Cc2ccccc2)NC1=O | 7.3 | 3 µM (≈ 4.06 µg/mL) | 24 µM | 95 µM (≈ 129 µg/mL) | 0.2 | 22 µM | 0.9 |
| CC[C@H](C)[C@@H]1NC(=O)C2=CC3=C4CCCC4=C4C=C(S[C@]4(C)[C@@]3(C)S2)C(=O)[C@H]2CCCN2C(=O)[C@H](CC(C)C)NC(=O)[C@H](CCCN)NC(=O)[C@H]([C@@H](C)CC)NC(=O)[C@@H]2CCCN2C(=O)[C@H]2CCCN2C(=O)[C@H](CC(C)C)NC(=O)[C@H](CCCN)NC1=O | 20 | 6 µM (≈ 7.55 µg/mL) | 64 µM | 203 µM (≈ 256 µg/mL) | 0.6 | 120 µM | 1.9 |
| CCCCN1C(=O)[C@@H](Cc2ccccc2)NC(=O)[C@H](CC(C)C)NC(=O)[C@H](CCCN)NC(=O)[C@H]([C@@H](C)CC)NC(=O)C2=CC3=C4CCCC4=C4C=C(S[C@]4(C)[C@@]3(C)S2)C(=O)[C@H]2CCCN2C(=O)[C@H](CC(C)C)NC(=O)[C@H](CCCN)NC(=O)[C@H]([C@@H](C)CC)NC(=O)[C@@H]1CC(C)C | 13 | 1 µM (≈ 1.38 µg/mL) | 13 µM | 186 µM (≈ 257 µg/mL) | 0.1 | 13 µM | 1 |
